{"data": "Measurements gathered from unrelated publications", "SLC6A3": "Sodium-dependent dopamine transporter (SLC6A3, Homo sapiens, UniProt Q01959)", "PDE10A": "cAMP and cAMP-inhibited cGMP 3',5'-cyclic phosphodiesterase 10A (PDE10A, Homo sapiens, UniProt Q9Y233)", "note": "Compare with care: the assays were run in different laboratories."}
{"SMILES": "CCOC(=O)[C@@]12C[C@@H]1[C@@H](n1cnc3c(NCCCCCc4ccccc4)nc(C#Cc4ccccc4)nc31)[C@H](O)[C@@H]2O", "target": "SLC6A3", "observed": "transporter uptake", "mode": "inhibitor", "technique": "radiometric", "cell line": "HEK293", "tested at": "10 µM", "inhibition": "9%"}
{"SMILES": "c1ccc(-c2cccc(Cc3ncnc4ccccc34)c2)cc1", "target": "PDE10A", "observed": "enzyme activity", "mode": "inhibitor", "technique": "FP", "tested at": "0.1 µM", "inhibition": "0%"}
{"SMILES": "C#Cc1cc(-c2cc(Nc3nc(N[C@@H](C)c4ccc(F)cn4)ncc3Cl)n[nH]2)ccc1C=O", "target": "Mitogen-activated protein kinase 15 (MAPK15, Homo sapiens, UniProt Q8TD08)", "observed": "enzyme activity", "mode": "inhibitor", "tested at": "0.2 µM", "inhibition": "11.5%"}
{"SMILES": "NC/C(=C\\F)COc1cccc(Cn2c(=S)[nH]c(=O)c3[nH]cnc32)c1", "target": "Sodium- and chloride-dependent GABA transporter 1 (Slc6a1, Rattus norvegicus, UniProt P23978)", "observed": "ligand displacement", "technique": "radioligand", "tested at": "10 µM", "inhibition": "< 50%"}
{"SMILES": "N#CC[C@@]12C[C@@H]1[C@@H](n1cnc3c(Nc4ccccc4)nc(C#Cc4ccc(Cl)s4)nc31)[C@H](O)[C@@H]2O", "target": "SLC6A3", "observed": "ligand displacement", "technique": "radioligand", "tested at": "10 µM", "inhibition": "18%"}
{"SMILES": "COc1ccc2nccc(Cc3cccc(-c4cnn(C5COC5)c4)c3)c2c1", "target": "PDE10A", "observed": "enzyme activity", "mode": "inhibitor", "technique": "FP", "tested at": "0.1 µM", "inhibition": "3%"}
{"SMILES": "Cc1cc(O)c(-c2ccc([C@@H](C)CN(C)C)cc2)c2c1[nH]c(=O)c1sccc12", "target": "Serine/threonine-protein kinase D1 (PRKD1, Homo sapiens, UniProt Q15139)", "observed": "enzyme activity", "mode": "inhibitor", "tested at": "0.1 µM", "inhibition": "-0.107%"}
{"SMILES": "COc1ccc(Cc2nccc3cc(C4COC4)ccc23)cc1OC", "target": "PDE10A", "observed": "enzyme activity", "mode": "inhibitor", "technique": "FP", "tested at": "0.1 µM", "inhibition": "0%"}
{"SMILES": "N#CC[C@@]12C[C@@H]1[C@@H](n1cnc3c(NCc4cccc(Cl)c4)nc(C#Cc4ccc(Cl)s4)nc31)[C@H](O)[C@@H]2O", "target": "SLC6A3", "observed": "ligand displacement", "technique": "radioligand", "tested at": "10 µM", "inhibition": "89%"}
